According to the array DNA melting data of Ke et al. (doi:10.1101/2024.01.08.574731):

Tests used:
[1] = folding enthalpy; higher = less favourable; fluorescence melt of hairpins on a sequencing array, two-state fit; details: sodium 0.088 M
Summary of the method: (§1)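 On a sequenced MiSeq flow cell, library hairpins with annealed Cy3 and quencher oligos were imaged for Cy3 fluorescence in 2.5 °C steps up to 60 °C, in 50 mM Na-HEPES pH 8.0, 25 mM NaCl. Normalisation used pre-quench Cy3 and control constructs. Bootstrapped two-state fits gave melting temperature and folding enthalpy, combined by inverse variance across four replicates and with fitted temperatures raised by 9.35 °C to match UV melts.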

[2] = melting temperature; fluorescence melt of hairpins on a sequencing array, two-state fit, raised by 9.35 °C to match UV melts; details: sodium 0.088 M
Summary of the method: as §1

Row | Sequence | folding enthalpy [1] [kcal/mol] | Tm [2] [°C]
1 | GATTAACCGAAAGGTATC (((..(((....)))))) | -12.7 | 27.6
2 | GATTAACGAAAGTTCATC (((.(((....))).))) | -24.6 | 33.9
3 | GATTAACGAAAGTTTATC (((.(((....))).))) | -22.8 | 34.9
4 | GATTAAGGAAACTTAGTC ((.((((....)))).)) | -12.6 | 28
5 | GATTACACGAAAGTGATC (((..(((....)))))) | -9.64 | 26.4
6 | GATTACGAAAGTAAATC ((((((....))).))) | -19.9 | 36
7 | GATTACGAAAGTAAGATC ((((((....)))..))) | -16.2 | 39
8 | GATTACGAAAGTATAATC ((((((....)))..))) | -7.84 | 27.1
9 | GATTACGAAAGTATATC ((((((....))).))) | -17.1 | 32.9
10 | GATTACGCGAAAGCGATC (((..(((....)))))) | -6.5 | 21.4
11 | GATTAGCGAAAGCTGATC (((.(((....))).))) | -31 | 51.1
12 | GATTAGGAAACTAATC ((((((....)))))) | -30.5 | 43.9
13 | GATTAGGCGAAAGCCATC (((..(((....)))))) | -8.82 | 23.4
14 | GATTAGGGAAACCTAGTC ((.((((....)))).)) | -25.4 | 33.7
15 | GATTCCCGAAAGGGGATC (((.(((....))).))) | -36.3 | 57.3
16 | GATTCCGAAAGGACATC ((((((....))).))) | -21.4 | 39.2
17 | GATTCCGAAAGGAGATC ((((((....))).))) | -21.3 | 33.7
18 | GATTCCGAAAGGAGTATC ((((((....)))..))) | -15.7 | 27.1
19 | GATTCCGAAAGGATCATC ((((((....)))..))) | -17 | 29.6
20 | GATTCGGGAAACCGAACC (.(((((....))))).) | -13.7 | 40.2
21 | GATTCTCCGAAAGGAATC (((..(((....)))))) | -14.2 | 28.2
22 | GATTCTGAAAAGAATC ((((((....)))))) | -33.1 | 50
23 | GATTCTGGAAACAGAGTC ((.((((....)))).)) | -30.2 | 38.3

Row | Sequence | folding enthalpy [1] [kcal/mol] | Tm [2] [°C]
24 | GATTGACGAAAGTCCATC (((.(((....))).))) | -23 | 39.3
25 | GATTGAGCGAAAGCTATC (((..(((....)))))) | -11.6 | 30.7
26 | GATTGAGGAAACCCAATC (((((.(....).))))) | -29.2 | 35.1
27 | GATTGCGAAAGCAAATC ((((((....))).))) | -15.9 | 50.2
28 | GATTGCGAAAGCATCATC ((((((....)))..))) | -10.9 | 29.6
29 | GATTGCGAAAGCATTATC ((((((....)))..))) | -11.2 | 26.6
30 | GATTGCGGAAACACAATC (((((.(....).))))) | -28.9 | 41.6
31 | GATTGCGGAAACGCAATC (((((((....))))))) | -37.8 | 67.9
32 | GATTGCGGAAACGTAATC ((((.((....)).)))) | -38.8 | 47.6
33 | GATTGGAAACAATC (((((....))))) | -23.6 | 40.5
34 | GATTGGACGAAAGTCATC (((..(((....)))))) | -10.5 | 27
35 | GATTGGGAAACCAATC ((((((....)))))) | -35 | 52.3
36 | GATTGGGGAAACCCAGTC ((.((((....)))).)) | -24.4 | 44.7
37 | GATTGGGGAAACCTGATC (((..((....))..))) | -18.6 | 30.6
38 | GATTGTGAAAACAATC ((((((....)))))) | -35.9 | 51.4
39 | GATTGTGGAAACACAACC (.(((((....))))).) | -16.9 | 35.9
40 | GATTGTGGAAACACAATC (((((((....))))))) | -43.6 | 56.8
41 | GATTTCACGAAAGTGATC (((..(((....)))))) | -9.78 | 23.4
42 | GATTTCGAAAGAAATC ((((((....)))))) | -38.2 | 55
43 | GATTTGACGAAAGTCATC (((..(((....)))))) | -8.24 | 27.3
44 | GATTTGCGAAAGCAGATC (((.(((....))).))) | -32 | 50
45 | GATTTGGGAAACCAAGTC ((.((((....)))).)) | -28.7 | 38.8
46 | GATTTTGGAAACAGAATC ((((.((....)).)))) | -24.7 | 32.1

Row | Sequence | folding enthalpy [1] [kcal/mol] | Tm [2] [°C]
47 | GATTTTGGAAACGAAATC (((((.(....).))))) | -34.9 | 39.6
48 | GCAAAAGAAATTTTGC ((((((....)))))) | -25.9 | 46.3
49 | GCAAACACGAAAGTGTGC (((..(((....)))))) | -15.4 | 48.6
50 | GCAAACCGAAAGGTATGC (((.(((....))).))) | -37.5 | 53.4
51 | GCAAACGAAAGTTATGC ((((((....))).))) | -24.3 | 38.4
52 | GCAAACGAAAGTTCGTGC ((((((....)))..))) | -17.3 | 35.6
53 | GCAAACGAAAGTTGATGC ((((((....)))..))) | -15.2 | 35.9
54 | GCAAACGGAAACGTTTAC (.(((((....))))).) | -18.7 | 38.4
55 | GCAAACTCGAAAGAGTGC (((..(((....)))))) | -18 | 43.8
56 | GCAAAGCCGAAAGGCTGC (((..(((....)))))) | -14.2 | 54
57 | GCAAAGCGAAAGCCCTGC (((..((....))..))) | -10.3 | 28.5
58 | GCAAAGCGAAAGCTATGC (((.(((....))).))) | -33.5 | 52
59 | GCAAAGGGAAACCTCTGC (((.(((....))).))) | -19.1 | 33.8
60 | GCAAAGGGAAACCTTCGC ((.((((....)))).)) | -26.8 | 39.2
61 | GCAAAGGGAAACCTTTAC (.(((((....))))).) | -15.8 | 28
62 | GCAAAGGGAAACCTTTGC (((((((....))))))) | -45.1 | 64.1
63 | GCAAATCCGAAAGGATGC (((..(((....)))))) | -17.5 | 47.8
64 | GCAAATGCGAAAGCATGC (((..(((....)))))) | -15 | 51.4
65 | GCAAATGGAAACATCTGC (((.(((....))).))) | -20.3 | 33
66 | GCAAATTCGAAAGAATGC (((..(((....)))))) | -18.4 | 35.8
67 | GCAACAGGAAACTGCTGC (((.(((....))).))) | -30.2 | 44.6
68 | GCAACATCGAAAGATTGC (((..(((....)))))) | -19.8 | 34.2
69 | GCAACCCGAAAGGGATGC (((.(((....))).))) | -32.9 | 63.5

Row | Sequence | folding enthalpy [1] [kcal/mol] | Tm [2] [°C]
70 | GCAACCCGAAAGGGCTGC (((.(((....))).))) | -44.6 | 60.6
71 | GCAACCCGAAAGGGTGC (((.(((....)))))) | -19.1 | 64.1
72 | GCAACCGAAAGGTCTTGC ((((((....)))..))) | -16.5 | 35.7
73 | GCAACCGAAAGGTGCTGC ((((((....)))..))) | -23.5 | 57.1
74 | GCAACCGAAAGGTTATGC ((((((....)))..))) | -12.3 | 44.1
75 | GCAACCGAAAGGTTTGC ((((((....))).))) | -23.6 | 55.7
76 | GCAACCGAAAGGTTTTGC ((((((....)))..))) | -14.4 | 39.9
77 | GCAACGCGAAAGCACTGC (((..((....))..))) | -11.4 | 41.4
78 | GCAACGCGAAAGCCCTGC (((..((....))..))) | -7.63 | 23.8
79 | GCAACGCGAAAGCGAGGC ((..(((....)))..)) | -13.5 | 59.9
80 | GCAACGGGAAACCGTCGC ((.((((....)))).)) | -28.3 | 49.4
81 | GCAACGGGAAACCGTTAC (.(((((....))))).) | -13.3 | 38.6
82 | GCAACTACGAAAGTATGC (((..(((....)))))) | -16.5 | 32.1
83 | GCAACTGGAAACAGCTGC (((.(((....))).))) | -35.8 | 46.2
84 | GCAAGACGAAAGTCCTGC (((.(((....))).))) | -26.4 | 48.7
85 | GCAAGAGAAATCTTGC ((((((....)))))) | -38.3 | 52.8
86 | GCAAGCCCGAAAGGGTGC (((..(((....)))))) | -14.4 | 47.2
87 | GCAAGCGAAAGCTGGTGC ((((((....)))..))) | -20.9 | 47.6
88 | GCAAGCGAAAGCTGTTGC ((((((....)))..))) | -15.7 | 45.9
89 | GCAAGCGAAAGCTTTTGC ((((((....)))..))) | -12.8 | 42.2
90 | GCAAGGACGAAAGTCTGC (((..(((....)))))) | -17.5 | 44.6
91 | GCAAGGCGAAAGCGTAGC ((.(.((....)).).)) | -11.6 | 40.5
